Laboratory results as given in ChEMBL document CHEMBL1148020, “Synthesis and glycogen phosphorylase inhibitor activity of 2,3-dihydrobenzo[1,4]dioxin derivatives” (Bioorg Med Chem, 2007).

Key:
[1] = Inhibition of glycogen phosphorylase; set-up: species or system Homo sapiens
Summary of the method: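 Activity measured in the glycogen-synthesis direction at 30 °C with 1% glycogen, with or without glucose-1-phosphate substrate. Buffer was 50 mM triethanolamine/HCl pH 6.8 with 100 mM KCl, 1 mM dithiothreitol and 1 mM EDTA. Muscle or liver phosphorylase a was run without AMP. Phosphorylase b was run with AMP: 1 mM for muscle, 2 mM for liver. Kinetic analysis followed the authors' earlier protocol.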

Homo sapiens [2] = species: Homo sapiens; assay: Inhibition of glycogen phosphorylase at 625 uM
[3] = target: T1, Glycogen phosphorylase, liver form (Homo sapiens) (UniProt P06737); assay: Inhibition of liver glycogen phosphorylase B at 625 uM
T1 sequence (whole entry): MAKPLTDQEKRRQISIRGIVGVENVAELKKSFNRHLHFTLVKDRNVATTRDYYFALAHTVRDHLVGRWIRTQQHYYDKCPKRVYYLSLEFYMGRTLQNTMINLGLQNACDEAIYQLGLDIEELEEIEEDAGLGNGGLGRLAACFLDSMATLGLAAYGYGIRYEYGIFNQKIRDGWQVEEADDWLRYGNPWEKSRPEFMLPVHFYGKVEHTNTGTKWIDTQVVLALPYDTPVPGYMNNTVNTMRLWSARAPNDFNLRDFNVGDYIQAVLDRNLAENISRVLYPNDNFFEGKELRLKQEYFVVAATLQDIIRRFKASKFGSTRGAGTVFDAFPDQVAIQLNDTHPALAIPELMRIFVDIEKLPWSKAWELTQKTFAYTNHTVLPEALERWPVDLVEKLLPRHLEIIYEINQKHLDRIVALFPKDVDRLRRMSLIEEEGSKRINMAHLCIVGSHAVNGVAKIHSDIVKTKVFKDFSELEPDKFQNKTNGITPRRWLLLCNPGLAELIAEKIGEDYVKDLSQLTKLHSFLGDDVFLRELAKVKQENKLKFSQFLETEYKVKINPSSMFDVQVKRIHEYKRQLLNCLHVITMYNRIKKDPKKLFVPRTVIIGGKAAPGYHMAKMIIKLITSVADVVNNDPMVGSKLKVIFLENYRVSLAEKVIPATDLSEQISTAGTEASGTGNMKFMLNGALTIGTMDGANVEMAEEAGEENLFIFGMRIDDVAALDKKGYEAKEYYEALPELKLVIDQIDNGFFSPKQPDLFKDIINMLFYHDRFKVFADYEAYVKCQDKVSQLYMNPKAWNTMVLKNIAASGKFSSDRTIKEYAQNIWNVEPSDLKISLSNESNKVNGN

Homo sapiens [4] = species: Homo sapiens; assay: Inhibition of glycogen phosphorylase A at 625 uM

O=C1NC(=O)C(Cc2ccc(OCC3COc4cc5c(cc4O3)OCO5)cc2)S1 (configuration not stated)
IC50 [1]: 7 mM

O=C1NC(=O)C(Cc2ccc(OCC3COc4ccccc4O3)cc2)S1 (configuration not stated)
inhibition (Homo sapiens [2]): 20%
inhibition [3]: 20%
inhibition (Homo sapiens [4]): 20%

O=C1N=C(O)S/C1=C\c1ccc(OCC2COc3ccccc3O2)cc1 (configuration not stated)
inhibition (Homo sapiens [2]): 20%
inhibition [3]: 20%
inhibition (Homo sapiens [4]): 20%
